Test results taken from PMC5538437 (Genes & Development, 2017).

B1: GYF1 NC*: GYF1 L60D, F65D, V68D; non-canonical mutant (protein, UniProt O75420 1-1035, looked up, variant L60D F65D V68D)
GRB10-interacting GYF protein …: MAAETLNFGPEWLRALSGGGSVASPPPSPAMPKYKLADYRYGREEMLALYVKENKVPEEDQDKEDAADLQDEPLQPLALEPLTEEEQRNFSLSVNSVAVLRLMGKGAGPPLAGTSRGRGSTRSRGRGRGDSCFYQRSIEEGDGAFGRSPREIQRSQSWDDRGERRFEKSARRDGARCGFEEGGAGPRKEHARSDSENWRSLREEQEEEEEGSWRLGAGPRRDGDRWRSASPDGGPRSAGWREHGERRRKFEFDLRGDRGGCGEEEGRGGGGSSHLRRCRAPEGFEEDKDGLPEWCLDDEDEEMGTFDASGAFLPLKKGPKEPIPEEQELDFQGLEEEEEPSEGLEEEGPEAGGKELTPLPPQEEKSSSPSPLPTLGPLWGTNGDGDETAEKEPPAAEDDIRGIQLSPGVGSSAGPPGDLEDDEGLKHLQQEAEKLVASLQDSSLEEEQFTAAMQTQGLRHSAAATALPLSHGAARKWFYKDPQGEIQGPFTTQEMAEWFQAGYFSMSLLVKRGCDEGFQPLGEVIKMWGRVPFAPGPSPPPLLGNMDQERLKKQQELAAAALYQQLQHQQFLQLVSSRQLPQCALREKAALGDLTPPPPPPPQQQQQQLTAFLQQLQALKPPRGGDQNLLPTMSRSLSVPDSGRLWDVHTSASSQSGGEASLWDIPINSSTQGPILEQLQLQHKFQERREVELRAKREEEERKRREEKRRQQQQEEQKRRQEEEELFRRKHVRQQELLLKLLQQQQAVPVPPAPSSPPPLWAGLAKQGLSMKTLLELQLEGERQLHKQPPPREPARAQAPNHRVQLGGLGTAPLNQWVSEAGPLWGGPDKSGGGSSGLGLWEDTPKSGGSLVRGLGLKNSRSSPSLSDSYSHLSGRPIRKKTEEEEKLLKLLQGIPRPQDGFTQWCEQMLHTLSATGSLDVPMAVAILKEVESPYDVHDYIRSCLGDTLEAKEFAKQFLERRAKQKASQQRQQQQEAWLSSASLQTAFQANHSTKLGPGEGSKAKRRALMLHSDPSILGYSLHGSSGEIESVDDY
B2: GYF1 A1*: GYF1 P76D, L77A; auxiliary site 1 mutant (protein, UniProt O75420 1-1035, looked up, variant P76D L77A)
GRB10-interacting GYF protein …: MAAETLNFGPEWLRALSGGGSVASPPPSPAMPKYKLADYRYGREEMLALYVKENKVPEELQDKEFAAVLQDEPLQDAALEPLTEEEQRNFSLSVNSVAVLRLMGKGAGPPLAGTSRGRGSTRSRGRGRGDSCFYQRSIEEGDGAFGRSPREIQRSQSWDDRGERRFEKSARRDGARCGFEEGGAGPRKEHARSDSENWRSLREEQEEEEEGSWRLGAGPRRDGDRWRSASPDGGPRSAGWREHGERRRKFEFDLRGDRGGCGEEEGRGGGGSSHLRRCRAPEGFEEDKDGLPEWCLDDEDEEMGTFDASGAFLPLKKGPKEPIPEEQELDFQGLEEEEEPSEGLEEEGPEAGGKELTPLPPQEEKSSSPSPLPTLGPLWGTNGDGDETAEKEPPAAEDDIRGIQLSPGVGSSAGPPGDLEDDEGLKHLQQEAEKLVASLQDSSLEEEQFTAAMQTQGLRHSAAATALPLSHGAARKWFYKDPQGEIQGPFTTQEMAEWFQAGYFSMSLLVKRGCDEGFQPLGEVIKMWGRVPFAPGPSPPPLLGNMDQERLKKQQELAAAALYQQLQHQQFLQLVSSRQLPQCALREKAALGDLTPPPPPPPQQQQQQLTAFLQQLQALKPPRGGDQNLLPTMSRSLSVPDSGRLWDVHTSASSQSGGEASLWDIPINSSTQGPILEQLQLQHKFQERREVELRAKREEEERKRREEKRRQQQQEEQKRRQEEEELFRRKHVRQQELLLKLLQQQQAVPVPPAPSSPPPLWAGLAKQGLSMKTLLELQLEGERQLHKQPPPREPARAQAPNHRVQLGGLGTAPLNQWVSEAGPLWGGPDKSGGGSSGLGLWEDTPKSGGSLVRGLGLKNSRSSPSLSDSYSHLSGRPIRKKTEEEEKLLKLLQGIPRPQDGFTQWCEQMLHTLSATGSLDVPMAVAILKEVESPYDVHDYIRSCLGDTLEAKEFAKQFLERRAKQKASQQRQQQQEAWLSSASLQTAFQANHSTKLGPGEGSKAKRRALMLHSDPSILGYSLHGSSGEIESVDDY
B3: GYF2 NC*: GYF2 L62D, F67D, I70D; non-canonical mutant (protein, UniProt Q6Y7W6 2-1299, looked up, variant L62D F67D I70D)
GRB10-interacting GYF protein …: AAETQTLNFGPEWLRALSSGGSITSPPLSPALPKYKLADYRYGREEMLALFLKDNKIPSDDLDKEDLPDLQEEPLPPLALVPFTEEEQRNFSMSVNSAAVLRLTGRGGGGTVVGAPRGRSSSRGRGRGRGECGFYQRSFDEVEGVFGRGGGREMHRSQSWEERGDRRFEKPGRKDVGRPNFEEGGPTSVGRKHEFIRSESENWRIFREEQNGEDEDGGWRLAGSRRDGERWRPHSPDGPRSAGWREHMERRRRFEFDFRDRDDERGYRRVRSGSGSIDDDRDSLPEWCLEDAEEEMGTFDSSGAFLSLKKVQKEPIPEEQEMDFRPVDEGEECSDSEGSHNEEAKEPDKTNKKEGEKTDRVGVEASEETPQTSSSSARPGTPSDHQSQEASQFERKDEPKTEQTEKAEEETRMENSLPAKVPSRGDEMVADVQQPLSQIPSDTASPLLILPPPVPNPSPTLRPVETPVVGAPGMGSVSTEPDDEEGLKHLEQQAEKMVAYLQDSALDDERLASKLQEHRAKGVSIPLMHEAMQKWYYKDPQGEIQGPFNNQEMAEWFQAGYFTMSLLVKRACDESFQPLGDIMKMWGRVPFSPGPAPPPHMGELDQERLTRQQELTALYQMQHLQYQQFLIQQQYAQVLAQQQKAALSSQQQQQLALLLQQFQTLKMRISDQNIIPSVTRSVSVPDTGSIWELQPTASQPTVWEGGSVWDLPLDTTTPGPALEQLQQLEKAKAAKLEQERREAEMRAKREEEERKRQEELRRQQEEILRRQQEEERKRREEEELARRKQEEALRRQREQEIALRRQREEEERQQQEEALRRLEERRREEEERRKQEELLRKQEEEAAKWAREEEEAQRRLEENRLRMEEEAARLRHEEEERKRKELEVQRQKELMRQRQQQQEALRRLQQQQQQQQLAQMKLPSSSTWGQQSNTTACQSQATLSLAEIQKLEEERERQLREEQRRQQRELMKALQQQQQQQQQKLSGWGNVSKPSGTTKSLLEIQQEEARQMQKQQQQQQQHQQPNRARNNTHSNLHTSIGNSVWGSINTGPPNQWASDLVSSIWSNADTKNSNMGFWDDAVKEVGPRNSTNKNKNNASLSKSVGVSNRQNKKVEEEEKLLKLFQGVNKAQDGFTQWCEQMLHALNTANNLDVPTFVSFLKEVESPYEVHDYIRAYLGDTSEAKEFAKQFLERRAKQKANQQRQQQQLPQQQQQQPPQQPPQQPQQQDSVWGMNHSTLHSVFQTNQSNNQQSNFEAVQSGKKKKKQKMVRADPSLLGFSVNASSERLNMGEIETLDDY
B4: GYF2 A1*: GYF2 P78D, L79A; auxiliary site 1 mutant (protein, UniProt Q6Y7W6 2-1299, looked up, variant P78D L79A)
GRB10-interacting GYF protein …: AAETQTLNFGPEWLRALSSGGSITSPPLSPALPKYKLADYRYGREEMLALFLKDNKIPSDLLDKEFLPILQEEPLPDAALVPFTEEEQRNFSMSVNSAAVLRLTGRGGGGTVVGAPRGRSSSRGRGRGRGECGFYQRSFDEVEGVFGRGGGREMHRSQSWEERGDRRFEKPGRKDVGRPNFEEGGPTSVGRKHEFIRSESENWRIFREEQNGEDEDGGWRLAGSRRDGERWRPHSPDGPRSAGWREHMERRRRFEFDFRDRDDERGYRRVRSGSGSIDDDRDSLPEWCLEDAEEEMGTFDSSGAFLSLKKVQKEPIPEEQEMDFRPVDEGEECSDSEGSHNEEAKEPDKTNKKEGEKTDRVGVEASEETPQTSSSSARPGTPSDHQSQEASQFERKDEPKTEQTEKAEEETRMENSLPAKVPSRGDEMVADVQQPLSQIPSDTASPLLILPPPVPNPSPTLRPVETPVVGAPGMGSVSTEPDDEEGLKHLEQQAEKMVAYLQDSALDDERLASKLQEHRAKGVSIPLMHEAMQKWYYKDPQGEIQGPFNNQEMAEWFQAGYFTMSLLVKRACDESFQPLGDIMKMWGRVPFSPGPAPPPHMGELDQERLTRQQELTALYQMQHLQYQQFLIQQQYAQVLAQQQKAALSSQQQQQLALLLQQFQTLKMRISDQNIIPSVTRSVSVPDTGSIWELQPTASQPTVWEGGSVWDLPLDTTTPGPALEQLQQLEKAKAAKLEQERREAEMRAKREEEERKRQEELRRQQEEILRRQQEEERKRREEEELARRKQEEALRRQREQEIALRRQREEEERQQQEEALRRLEERRREEEERRKQEELLRKQEEEAAKWAREEEEAQRRLEENRLRMEEEAARLRHEEEERKRKELEVQRQKELMRQRQQQQEALRRLQQQQQQQQLAQMKLPSSSTWGQQSNTTACQSQATLSLAEIQKLEEERERQLREEQRRQQRELMKALQQQQQQQQQKLSGWGNVSKPSGTTKSLLEIQQEEARQMQKQQQQQQQHQQPNRARNNTHSNLHTSIGNSVWGSINTGPPNQWASDLVSSIWSNADTKNSNMGFWDDAVKEVGPRNSTNKNKNNASLSKSVGVSNRQNKKVEEEEKLLKLFQGVNKAQDGFTQWCEQMLHALNTANNLDVPTFVSFLKEVESPYEVHDYIRAYLGDTSEAKEFAKQFLERRAKQKANQQRQQQQLPQQQQQQPPQQPPQQPQQQDSVWGMNHSTLHSVFQTNQSNNQQSNFEAVQSGKKKKKQKMVRADPSLLGFSVNASSERLNMGEIETLDDY

Tested on: 4EHP
Test: Pull-down / coimmunoprecipitation with 4EHP in HEK293T cell lysates
Type: binding, human
Conditions: HEK293T cells, GFP-tagged protein and V5-SBP-4EHP, Western blot
In short: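 Streptavidin-bead pull-down from RNase A-treated HEK293T lysates of cells expressing V5-SBP-tagged 4EHP or eIF4E (wild type or mutants). Co-bound endogenous GYF2, 4E-T and 4E-BP1 were probed; for 4EHP, co-expressed GFP-4E-BP1 was also probed, with V5-SBP-MBP as negative control. Inputs and bound fractions were analysed by Western blot with anti-V5, anti-GFP, anti-GYF2 and other antibodies, using ECL detection.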

**Q.** With “4E-BP1 C: 4E-BP1 Y54A, L59A; canonical motif mutant” as the molecule, how does the “interaction with 4EHP in cells, overexpressed binding partner” value (shortened to “interaction with 4EHP in cells”) read?
**A.** abolished its interaction with 4EHP

**Q.** For B1, which “interaction with 4EHP in cells” value is on record?
**A.** did not affect binding to overexpressed 4EHP in human cells

**Q.** For B2, which “interaction with 4EHP in cells” value is on record?
**A.** did not affect binding to overexpressed 4EHP in human cells

**Q.** With B3 as the molecule, how does the “interaction with 4EHP in cells” value read?
**A.** did not affect binding to overexpressed 4EHP in human cells

**Q.** B4 was tested. Which “interaction with 4EHP in cells” value did it give?
**A.** did not affect binding to overexpressed 4EHP in human cells
